ChEMBL document CHEMBL1155010, “Synthesis and biological evaluation of substituted [18F]imidazo[1,2-a]pyridines and [18F]pyrazolo[1,5-a]pyrimidines for the study of the peripheral benzodiazepine receptor using positron emission tomography” (J Med Chem, 2008)

How the values were obtained:
[1] = Displacement of [3H]flumazenil from central benzodiazepine receptor in rat brain cortex membrane; assay type: cell membranes
Summary of the method: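 Rat brain cortex membranes (100-150 µg protein) were incubated in triplicate at 25 °C for 45 min with [3H]flumazenil (2 nM) and 7 ligand concentrations (10^-10 to 10^-5 M). Nonspecific binding was set with flumazenil 20 µM. Assays were filtered, washed with ice-cold Tris/HCl pH 7.4 and counted. Ki was derived from IC50 by Cheng-Prusoff.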

[2] = biological target: T1, Translocator protein (Rattus norvegicus, UniProt P16257); assay: Displacement of [3H]Ro 5-4864 from peripheral benzodiazepine receptor in rat kidney membrane; assay type: cell membranes
T1 sequence (P16257 whole entry, looked up): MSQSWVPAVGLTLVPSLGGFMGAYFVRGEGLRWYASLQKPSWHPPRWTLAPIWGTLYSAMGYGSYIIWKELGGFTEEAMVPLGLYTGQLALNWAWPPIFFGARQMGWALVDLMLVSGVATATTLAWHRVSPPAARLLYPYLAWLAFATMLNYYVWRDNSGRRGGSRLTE

[3] = biological target: T1, Translocator protein; assay: Displacement of [3H]PK11195 from peripheral benzodiazepine receptor in rat kidney membrane; assay type: cell membranes
[4] = Lipophilicity, log p at pH 7.5; assay type: physicochemical; conditions: buffer
Summary of the method: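 RP-HPLC on a C18 column with methanol/0.1 M phosphate buffer pH 7.5 (60/40) at 1 mL/min. Samples were dissolved in methanol. log P7.5 was estimated by comparing retention time with that of reference compounds of known log P.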

[5] = system: Lung; assay: Biodistribution in Sprague-Dawley rat lungs assessed per gram of tissue at 1 MBq, iv after 4 hrs; assay type: ADME, organism-based; conditions: in vivo
Summary of the method: (§1)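 Male SD rats aged 8-10 weeks got 1 MBq [18F]tracer by tail vein in 0.1 mL. Groups of n = 4 were killed (CO2, then cervical fracture) at 0.25, 0.5, 1 and 4 h. Organs were weighed and gamma counted against a diluted standard of the injectate. Results are %ID per gram wet tissue, mean with standard deviation.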

[6] = Biodistribution in Sprague-Dawley rat testis assessed per gram of tissue at 1 MBq, iv after 1 hr; assay type: ADME, organism-based; conditions: in vivo; summary of the method: as §1
[7] = system: Kidney; assay: Biodistribution in Sprague-Dawley rat kidney assessed per gram of tissue at 1 MBq, iv after 4 hrs; assay type: ADME, organism-based; conditions: in vivo; summary of the method: as §1
[8] = system: Adrenal; assay: Biodistribution in Sprague-Dawley rat adrenals assessed per gram of tissue at 1 MBq, iv after 0.25 hrs; assay type: ADME, organism-based, Adrenal tissue; conditions: in vivo; summary of the method: as §1
[9] = system: Liver; assay: Biodistribution in Sprague-Dawley rat liver assessed per gram of tissue at 1 MBq, iv after 0.5 hrs; assay type: ADME, organism-based; conditions: in vivo; summary of the method: as §1
[10] = system: Kidney; assay: Biodistribution in Sprague-Dawley rat kidney assessed per gram of tissue at 1 MBq, iv after 1 hr; assay type: ADME, organism-based; conditions: in vivo; summary of the method: as §1
[11] = Metabolic stability in Sprague-Dawley rat frontal cortex assessed as drug remaining at 30 MBq after 4 hrs by Radio-HPLC analysis; assay type: ADME, tissue-based; conditions: read-out: Stability
Summary of the method: (§2)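 Rats received 30 MBq tracer and were sampled at 0.25, 0.5, 1 and 4 h. Plasma was diluted with water containing unlabeled carrier and KF and injected directly. Frontal cortex or olfactory bulb was sonicated in acetonitrile/water 1:1 with carrier and KF, centrifuged, and the supernatant diluted. Radio-HPLC used a precolumn switched to C18 with a CH3CN/0.05 M sodium acetate pH 5.5 gradient. Result is % parent remaining.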

[12] = system: Femur; assay: Biodistribution in Sprague-Dawley rat femur at 1 MBq, iv after 0.25 hrs; assay type: ADME, organism-based; conditions: in vivo; summary of the method: as §1
[13] = system: Kidney; assay: Biodistribution in Sprague-Dawley rat kidney assessed per gram of tissue at 1 MBq, iv after 0.25 hrs; assay type: ADME, organism-based; conditions: in vivo; summary of the method: as §1
[14] = system: Heart; assay: Biodistribution in Sprague-Dawley rat heart assessed per gram of tissue at 1 MBq, iv after 1 hr; assay type: ADME, organism-based; conditions: in vivo; summary of the method: as §1
[15] = system: Lung; assay: Biodistribution in Sprague-Dawley rat lungs assessed per gram of tissue at 1 MBq, iv after 1 hr; assay type: ADME, organism-based; conditions: in vivo; summary of the method: as §1
[16] = system: Adrenal; assay: Biodistribution in Sprague-Dawley rat adrenals assessed per gram of tissue at 1 MBq, iv after 4 hrs; assay type: ADME, organism-based, Adrenal tissue; conditions: in vivo; summary of the method: as §1
[17] = Metabolic stability in Sprague-Dawley rat frontal cortex assessed as drug remaining at 30 MBq after 0.25 hrs by Radio-HPLC analysis; assay type: ADME, tissue-based; conditions: read-out: Stability; summary of the method: as §2
[18] = system: Blood; assay: Biodistribution in Sprague-Dawley rat blood at 1 MBq, iv after 0.25 hrs; assay type: ADME, organism-based; conditions: in vivo; summary of the method: as §1
[19] = Biodistribution in Sprague-Dawley rat testis assessed per gram of tissue at 1 MBq, iv after 0.25 hrs; assay type: ADME, organism-based; conditions: in vivo; summary of the method: as §1
[20] = system: Spleen; assay: Biodistribution in Sprague-Dawley rat spleen assessed per gram of tissue at 1 MBq, iv after 4 hrs; assay type: ADME, organism-based; conditions: in vivo; summary of the method: as §1
[21] = Biodistribution in Sprague-Dawley rat testis assessed per gram of tissue at 1 MBq, iv after 0.5 hrs; assay type: ADME, organism-based; conditions: in vivo; summary of the method: as §1
[22] = system: Liver; assay: Biodistribution in Sprague-Dawley rat liver assessed per gram of tissue at 1 MBq, iv after 4 hrs; assay type: ADME, organism-based; conditions: in vivo; summary of the method: as §1
[23] = system: Liver; assay: Biodistribution in Sprague-Dawley rat liver assessed per gram of tissue at 1 MBq, iv after 1 hr; assay type: ADME, organism-based; conditions: in vivo; summary of the method: as §1
[24] = system: Spleen; assay: Biodistribution in Sprague-Dawley rat spleen assessed per gram of tissue at 1 MBq, iv after 1 hr; assay type: ADME, organism-based; conditions: in vivo; summary of the method: as §1
[25] = Metabolic stability in Sprague-Dawley rat plasma assessed as drug remaining at 30 MBq after 0.25 hrs by Radio-HPLC analysis; assay type: ADME, cell-free; conditions: read-out: Stability; summary of the method: as §2
[26] = system: Heart; assay: Biodistribution in Sprague-Dawley rat heart assessed per gram of tissue at 1 MBq, iv after 0.25 hrs; assay type: ADME, organism-based; conditions: in vivo; summary of the method: as §1
[27] = system: Kidney; assay: Biodistribution in Sprague-Dawley rat kidney assessed per gram of tissue at 1 MBq, iv after 0.5 hrs; assay type: ADME, organism-based; conditions: in vivo; summary of the method: as §1
[28] = system: Liver; assay: Biodistribution in Sprague-Dawley rat liver assessed per gram of tissue at 1 MBq, iv after 0.25 hrs; assay type: ADME, organism-based; conditions: in vivo; summary of the method: as §1
[29] = system: Adrenal; assay: Biodistribution in Sprague-Dawley rat adrenals assessed per gram of tissue at 1 MBq, iv after 0.5 hrs; assay type: ADME, organism-based, Adrenal tissue; conditions: in vivo; summary of the method: as §1
[30] = system: Lung; assay: Biodistribution in Sprague-Dawley rat lungs assessed per gram of tissue at 1 MBq, iv after 0.25 hrs; assay type: ADME, organism-based; conditions: in vivo; summary of the method: as §1
[31] = system: Heart; assay: Biodistribution in Sprague-Dawley rat heart assessed per gram of tissue at 1 MBq, iv after 0.5 hrs; assay type: ADME, organism-based; conditions: in vivo; summary of the method: as §1
[32] = system: Heart; assay: Biodistribution in Sprague-Dawley rat heart assessed per gram of tissue at 1 MBq, iv after 4 hrs; assay type: ADME, organism-based; conditions: in vivo; summary of the method: as §1
[33] = system: Spleen; assay: Biodistribution in Sprague-Dawley rat spleen assessed per gram of tissue at 1 MBq, iv after 0.5 hrs; assay type: ADME, organism-based; conditions: in vivo; summary of the method: as §1
[34] = Biodistribution in Sprague-Dawley rat testis assessed per gram of tissue at 1 MBq, iv after 4 hrs; assay type: ADME, organism-based; conditions: in vivo; summary of the method: as §1
[35] = system: Femur; assay: Biodistribution in Sprague-Dawley rat femur at 1 MBq, iv after 4 hrs; assay type: ADME, organism-based; conditions: in vivo; summary of the method: as §1
[36] = system: Lung; assay: Biodistribution in Sprague-Dawley rat lungs assessed per gram of tissue at 1 MBq, iv after 0.5 hrs; assay type: ADME, organism-based; conditions: in vivo; summary of the method: as §1
[37] = system: Adrenal; assay: Biodistribution in Sprague-Dawley rat adrenals assessed per gram of tissue at 1 MBq, iv after 1 hr; assay type: ADME, organism-based, Adrenal tissue; conditions: in vivo; summary of the method: as §1
[38] = system: Blood; assay: Biodistribution in Sprague-Dawley rat blood at 1 MBq, iv after 4 hrs; assay type: ADME, organism-based; conditions: in vivo; summary of the method: as §1
[39] = system: Spleen; assay: Biodistribution in Sprague-Dawley rat spleen assessed per gram of tissue at 1 MBq, iv after 0.25 hrs; assay type: ADME, organism-based; conditions: in vivo; summary of the method: as §1
[40] = Ratio of drug level in olfactory bulb to blood in Sprague-Dawley rat at 1 MBq, iv; assay type: ADME
Summary of the method: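 Same rat biodistribution as above: 1 MBq iv by tail vein, n = 4 per time point, 0.25-4 h, gamma counting as %ID/g. Ratio is the olfactory bulb radioactivity concentration divided by the blood concentration at each time.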

[41] = Metabolic stability in Sprague-Dawley rat plasma assessed as drug remaining at 30 MBq after 4 hrs by Radio-HPLC analysis; assay type: ADME, cell-free; conditions: read-out: Stability; summary of the method: as §2
[42] = Metabolic stability in Sprague-Dawley rat olfactory bulb assessed as drug remaining at 30 MBq after 0.25 hrs by Radio-HPLC analysis; assay type: ADME, tissue-based; conditions: read-out: Stability; summary of the method: as §2
[43] = Metabolic stability in Sprague-Dawley rat olfactory bulb assessed as drug remaining at 30 MBq after 4 hrs by Radio-HPLC analysis; assay type: ADME, tissue-based; conditions: read-out: Stability; summary of the method: as §2

Structure (SMILES) | Ki [1] [nM] | Ki [2] [nM] | Ki [3] [nM] | logD [4] | Drug uptake [5] [%ID] | Drug uptake [6] [%ID] | Drug uptake [7] [%ID] | Drug uptake [8] [%ID] | Drug uptake [9] [%ID] | Drug uptake [10] [%ID] | remaining at 4 h [11] [%] | Drug uptake [12] [% ID/g] | Drug uptake [13] [%ID] | Drug uptake [14] [%ID] | Drug uptake [15] [%ID] | Drug uptake [16] [%ID] | remaining at 0.25 h [17] [%] | Drug uptake [19] [%ID] | Drug uptake [20] [%ID] | Drug uptake [21] [%ID] | further results
CCN(CC)C(=O)Cc1c(-c2ccc(OCCCF)cc2)nc2ccc(Cl)cn12 | 800 | 4.2 | 3.7 | 3.2 | – | – | – | – | – | – | – | – | – | – | – | – | – | – | – | – | –
CCN(CC)C(=O)Cc1c(-c2ccc(OCCF)cc2)nc2ccc(Cl)cn12 | 790 | 3.3 | 5.8 | 2.7 | – | – | – | – | – | – | – | – | – | – | – | – | – | – | – | – | –
CCN(CC)C(=O)Cc1c(-c2ccc(OCCC[18F])cc2)nc2ccc(Cl)cn12 | – | – | – | – | 2.2 | 0.41 | 1.8 | 8.5 | 0.79 | 3.7 | 30 | 0.6 | 4.3 | 6.4 | 4.1 | 11.4 | 55 | 0.33 | 2.5 | 0.43 | Drug uptake [18]: 0.3 % ID/g; Drug uptake [22]: 0.3 %ID; Drug uptake [23]: 0.61 %ID; Drug uptake [24]: 4.5 %ID; remaining at 0.25 h [25]: 10%; Drug uptake [26]: 7.8 %ID; Drug uptake [27]: 5 %ID; Drug uptake [28]: 1.08 %ID; Drug uptake [29]: 11.8 %ID; Drug uptake [30]: 12.3 %ID; Drug uptake [31]: 8.3 %ID; Drug uptake [32]: 2.9 %ID; Drug uptake [33]: 6 %ID; Drug uptake [34]: 0.53 %ID; Drug uptake [35]: 2.2 % ID/g; Drug uptake [36]: 7.7 %ID; Drug uptake [37]: 9.6 %ID; Drug uptake [38]: 0.1 % ID/g; Drug uptake [39]: 5.5 %ID
CCN(CC)C(=O)Cc1c(-c2ccc(OCC[18F])cc2)nc2ccc(Cl)cn12 | – | – | – | – | 8.1 | 0.31 | 1.3 | 6.7 | 0.52 | 2.7 | 10 | 0.4 | 3.3 | 4.6 | 11.6 | 7.1 | 55 | 0.17 | 1.9 | 0.23 | Kp [40]: 2; Drug uptake [22]: 0.29 %ID; Drug uptake [23]: 0.35 %ID; Drug uptake [24]: 3.4 %ID; Drug uptake [26]: 4.3 %ID; Drug uptake [27]: 3.2 %ID; Drug uptake [28]: 0.63 %ID; Drug uptake [29]: 7.9 %ID; Drug uptake [30]: 14.3 %ID; Drug uptake [31]: 4.4 %ID; Drug uptake [32]: 2.8 %ID; Drug uptake [33]: 3.9 %ID; Drug uptake [34]: 0.42 %ID; remaining at 4 h [41]: < 1%; Drug uptake [35]: 0.7 % ID/g; Drug uptake [36]: 12.1 %ID; Drug uptake [37]: 7.3 %ID; Drug uptake [39]: 4.5 %ID; remaining at 0.25 h [42]: 80%; remaining at 4 h [43]: 40%
